Reference: ChEMBL document CHEMBL4387752, “Identification of substituted benzothiazole sulfones as potent and selective inhibitors of endothelial lipase” (Bioorg Med Chem Lett, 2019)
Calls of active or inactive are those of the source. The rule behind the calls is not given here.

How the values were obtained:
[1] = Plasma concentration in Balb/c mouse at 20 mg/kg, po measured after 24 hrs; type: ADME, organism-based
Summary of the method: (§1)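 Oral PK in fasted male balb/c mice. Dosing vehicle was ethanol/PEG 400/water (10:60:30).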

[2] = Ratio of total AUC in Balb/c mouse at 20 mg/kg, po to total AUC in Balb/c mouse at 10 mg/kg, po measured after 24 hrs; type: ADME, organism-based; conditions: in vivo
Summary of the method: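 Ratio of AUCtotal between 20 and 10 mg/kg oral doses in fasted male balb/c mice. Vehicle was ethanol/PEG 400/water (10:60:30).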

[3] = Ratio of Cmin in C57BL/6 mouse at 20 mg/kg, po bid measured after 102 hrs to IC50 for inhibition of mouse endothelial lipase expressed in HEK293F cells using D31-POPC-HDL as substrate incubated for 2 hrs in presence of mouse plasma by LC/MS analysis; type: organism-based; conditions: in vivo
[4] = Plasma concentration in Balb/c mouse at 30 mg/kg, po measured after 24 hrs; type: ADME, organism-based; summary of the method: as §1
[5] = Total AUC in Balb/c mouse at 20 mg/kg, po measured after 24 hrs; type: ADME, organism-based; set-up: dose 20 mg/kg, time AUCmax, route oral; conditions: in vivo; summary of the method: as §1
[6] = Tmax in Balb/c mouse at 20 mg/kg, po; type: ADME, organism-based; conditions: in vivo; summary of the method: as §1
[7] = Ratio of Cmin in C57BL/6 mouse at 20 mg/kg, po bid measured after 24 hrs to IC50 for inhibition of mouse endothelial lipase expressed in HEK293F cells using D31-POPC-HDL as substrate incubated for 2 hrs in presence of mouse plasma by LC/MS analysis; type: organism-based; conditions: in vivo
[8] = Cmax in Balb/c mouse at 20 mg/kg, po; type: ADME, organism-based; set-up: dose 20 mg/kg, route oral; conditions: in vivo; summary of the method: as §1
Endothelial lipase [9] = molecular target: T1, Endothelial lipase (Mus musculus, UniProt Q9WVG5); test: Inhibition of endothelial lipase in hepatic lipase knock-out mouse plasma using D31-POPC-HDL as substrate incubated for 2 hrs by LC/MS analysis; type: cell-free
T1 sequence (Q9WVG5 whole entry): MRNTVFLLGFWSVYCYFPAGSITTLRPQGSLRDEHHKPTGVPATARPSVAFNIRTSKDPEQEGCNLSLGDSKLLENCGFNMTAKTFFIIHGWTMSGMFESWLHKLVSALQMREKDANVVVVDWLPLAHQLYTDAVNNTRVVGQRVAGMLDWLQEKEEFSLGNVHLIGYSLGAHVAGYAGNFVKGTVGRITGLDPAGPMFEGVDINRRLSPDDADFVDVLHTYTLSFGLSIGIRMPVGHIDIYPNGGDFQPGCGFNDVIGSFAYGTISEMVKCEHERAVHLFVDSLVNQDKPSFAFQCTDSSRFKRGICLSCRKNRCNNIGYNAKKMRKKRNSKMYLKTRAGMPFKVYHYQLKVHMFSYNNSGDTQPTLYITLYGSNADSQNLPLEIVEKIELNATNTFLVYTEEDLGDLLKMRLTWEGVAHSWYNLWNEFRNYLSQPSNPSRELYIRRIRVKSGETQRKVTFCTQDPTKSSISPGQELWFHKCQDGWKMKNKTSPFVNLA
Summary of the method: (§2)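 IC50 values were derived from the means of duplicate inhibition measurements.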

[10] = Permeability of compound at pH 5.5 by PAMPA; type: ADME; conditions: read-out: permeability
Summary of the method: (§3)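 Permeability was measured by parallel artificial membrane permeability assay (PAMPA) at pH 5.5 and pH 7.4. Values are reported in nm/s.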

[11] = Cmin in C57BL/6 mouse at 20 mg/kg, po bid measured after 24 hrs; type: ADME, organism-based; conditions: in vivo, read-out: Cmin
Summary of the method: (§4)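 Satellite PK cohort of wild-type C57BL/6 mice given 20 mg/kg p.o. b.i.d. over 4 days. Plasma levels were taken at 8, 24 and 102 h.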

[12] = Tmax in Balb/c mouse at 10 mg/kg, po; type: ADME, organism-based; conditions: in vivo; summary of the method: as §1
[13] = Tmax in Balb/c mouse at 30 mg/kg, po; type: ADME, organism-based; conditions: in vivo; summary of the method: as §1
[14] = Cmax in Balb/c mouse at 10 mg/kg, po; type: ADME, organism-based; set-up: dose 10 mg/kg, route oral; conditions: in vivo; summary of the method: as §1
[15] = Half life in Balb/c mouse at 30 mg/kg, po; type: ADME, organism-based; conditions: in vivo; summary of the method: as §1
[16] = Metabolic stability in Balb/c mouse liver microsomes assessed as parent compound remaining at 0.5 uM measured after 10 mins; type: ADME, Microsome; conditions: read-out: Stability
Summary of the method: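 Test compound at 0.5 μM was incubated for 10 min with mouse liver microsomes. The read-out is the percentage of parent remaining.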

[17] = Plasma concentration in Balb/c mouse at 30 mg/kg, po measured after 7 hrs; type: ADME, organism-based; summary of the method: as §1
[18] = Total AUC in Balb/c mouse at 30 mg/kg, po measured after 24 hrs; type: ADME, organism-based; set-up: dose 30 mg/kg, route oral, time AUCmax; conditions: in vivo; summary of the method: as §1
[19] = Cmax in Balb/c mouse at 30 mg/kg, po; type: ADME, organism-based; set-up: dose 30 mg/kg, route oral; conditions: in vivo; summary of the method: as §1
[20] = Plasma concentration in Balb/c mouse at 10 mg/kg, po measured after 24 hrs; type: ADME, organism-based; summary of the method: as §1
[21] = Ratio of Cmin in C57BL/6 mouse at 20 mg/kg, po bid measured after 8 hrs to IC50 for inhibition of mouse endothelial lipase expressed in HEK293F cells using D31-POPC-HDL as substrate incubated for 2 hrs in presence of mouse plasma by LC/MS analysis; type: organism-based; conditions: in vivo
Mus musculus [22] = test: Effect on in LDL-C level in C57BL/6 mouse plasma at 20 mg/kg, po bid measured after 1 to 4 days by FPLC analysis; type: functional, organism-based
Summary of the method: (§5)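 Wild-type C57BL/6 mice were dosed at 20 mg/kg p.o. b.i.d. for 4 days alongside a vehicle control group. Lipoprotein profiles were obtained by FPLC on day 1 and day 4, using plasma pooled from 8 mice.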

[23] = Plasma concentration in Balb/c mouse at 20 mg/kg, po measured after 7 hrs; type: ADME, organism-based; summary of the method: as §1
Endothelial lipase [24] = molecular target: T1, Endothelial lipase; test: Inhibition of mouse endothelial lipase expressed in HEK293F cells using D31-POPC-HDL as substrate incubated for 2 hrs in presence of mouse plasma by LC/MS analysis; summary of the method: as §2
[25] = Plasma concentration in Balb/c mouse at 10 mg/kg, po measured after 7 hrs; type: ADME, organism-based; summary of the method: as §1
[26] = Total AUC in Balb/c mouse at 10 mg/kg, po measured after 24 hrs; type: ADME, organism-based; set-up: dose 10 mg/kg, time AUCmax, route oral; conditions: in vivo; summary of the method: as §1
[27] = Cmin in C57BL/6 mouse at 20 mg/kg, po bid measured after 102 hrs; type: ADME, organism-based; conditions: in vivo, read-out: Cmin; summary of the method: as §4
[28] = Ratio of Cmin in Balb/c mouse at 20 mg/kg, po bid to IC50 for inhibition of mouse endothelial lipase expressed in HEK293F cells using D31-POPC-HDL as substrate incubated for 2 hrs in presence of mouse plasma by LC/MS analysis; type: organism-based; conditions: in vivo
[29] = Cmin in C57BL/6 mouse at 20 mg/kg, po bid measured after 8 hrs; type: ADME, organism-based; conditions: in vivo, read-out: Cmin; summary of the method: as §4
Homo sapiens = species: Homo sapiens; test: Selectivity index, ratio of IC50 for inhibition of human hepatic lipase expressed in African green monkey COS7 cells to IC50 for inhibition of human endothelial lipase derived from human HT1080 cell conditioned media; type: cell-based
Endothelial lipase [30] = molecular target: T2, Endothelial lipase (Homo sapiens, UniProt Q9Y5X9); test: Inhibition of human endothelial lipase derived from human HT1080 cell conditioned media using PED-A1 as substrate incubated for 20 mins and measured every 20 secs for 10 mins by FRET assay
T2 sequence (Q9Y5X9 whole entry): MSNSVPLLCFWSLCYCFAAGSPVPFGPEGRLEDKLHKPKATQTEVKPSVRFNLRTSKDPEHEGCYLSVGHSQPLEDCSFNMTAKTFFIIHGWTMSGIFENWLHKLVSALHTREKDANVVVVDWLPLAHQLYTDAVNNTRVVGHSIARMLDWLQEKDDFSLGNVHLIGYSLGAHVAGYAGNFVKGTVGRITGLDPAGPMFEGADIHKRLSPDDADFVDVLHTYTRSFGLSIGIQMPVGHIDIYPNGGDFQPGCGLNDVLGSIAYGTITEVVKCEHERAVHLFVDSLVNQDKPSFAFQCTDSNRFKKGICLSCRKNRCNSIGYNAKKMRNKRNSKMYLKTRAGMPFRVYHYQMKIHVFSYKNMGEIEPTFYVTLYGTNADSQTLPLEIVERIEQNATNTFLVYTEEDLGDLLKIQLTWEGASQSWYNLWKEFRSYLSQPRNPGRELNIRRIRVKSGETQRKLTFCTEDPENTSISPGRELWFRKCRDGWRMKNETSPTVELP
Summary of the method: (§6)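 IC50s were calculated from mean inhibition values of duplicate determinations.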

[31] = Half life in Balb/c mouse at 10 mg/kg, po; type: ADME, organism-based; conditions: in vivo; summary of the method: as §1
[32] = molecular target: T3, Hepatic triacylglycerol lipase (Homo sapiens, UniProt P11150); test: Inhibition of human hepatic lipase expressed in African green monkey COS7 cells using PED-A1 as substrate incubated for 20 mins and measured every 20 secs for 10 mins by FRET assay; type: cell-based; summary of the method: as §6
T3 sequence (P11150 whole entry): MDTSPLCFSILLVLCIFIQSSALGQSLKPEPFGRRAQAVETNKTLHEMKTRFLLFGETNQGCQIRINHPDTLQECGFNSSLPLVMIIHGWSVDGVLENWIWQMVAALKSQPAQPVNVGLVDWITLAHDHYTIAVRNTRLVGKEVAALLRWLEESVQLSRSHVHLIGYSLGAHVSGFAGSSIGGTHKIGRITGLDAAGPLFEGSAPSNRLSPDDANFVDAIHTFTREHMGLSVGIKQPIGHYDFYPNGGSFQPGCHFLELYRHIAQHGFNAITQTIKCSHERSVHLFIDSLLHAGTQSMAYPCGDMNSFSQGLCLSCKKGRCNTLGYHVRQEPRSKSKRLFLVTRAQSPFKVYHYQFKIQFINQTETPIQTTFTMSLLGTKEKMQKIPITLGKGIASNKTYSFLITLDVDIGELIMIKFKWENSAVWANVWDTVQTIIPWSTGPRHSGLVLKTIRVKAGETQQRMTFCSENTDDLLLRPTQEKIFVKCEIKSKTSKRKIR

Endothelial lipase [33] = molecular target: T2, Endothelial lipase; test: Inhibition of human endothelial lipase using D31-POPC-HDL as substrate incubated for 2 hrs in presence of human serum by LC/MS analysis; summary of the method: as §2
[34] = Half life in Balb/c mouse at 20 mg/kg, po; type: ADME, organism-based; conditions: in vivo; summary of the method: as §1
Mus musculus [35] = test: Increase in HDL-C level in C57BL/6 mouse plasma at 20 mg/kg, po bid measured after 1 to 4 days by FPLC analysis; type: functional, organism-based; summary of the method: as §5
[36] = Permeability of compound at pH 7.4 by PAMPA; type: ADME; conditions: read-out: permeability; summary of the method: as §3

## COCCS(=O)(=O)C(C(=O)NCC(=O)NC1CC1)c1nc2ccc(-c3ccc(F)nc3)cc2s1 (stereo not given)
[1]
  concentration at 24 h: 45 nM
[2]
  Ratio: 3.6
[3]
  Ratio: > 15
[4]
  concentration at 24 h: 25 nM
[5]
  AUC at 24 h: 400 µM·h
[6]
  Tmax: 0.5 h
[7]
  Ratio: > 15
[8]
  Cmax: 143000 nM
Endothelial lipase [9]
  IC50: 310 nM
[10]
  Papp: 9.4 ×10⁻⁶ cm/s
[11]
  concentration at 24 h: 1800 nM
[12]
  Tmax: 1 h
[13]
  Tmax: 0.25 h
[14]
  Cmax: 39000 nM
[15]
  half-life: 2.3 h
[16]
  remaining at 10 min, 0.5 µM: 81%
[17]
  concentration at 7 h: 2420 nM
[18]
  AUC at 24 h: 240 µM·h
[19]
  Cmax: 142000 nM
[20]
  concentration at 24 h: 14 nM
[21]
  Ratio: > 15
Mus musculus [22]
  Activity: inactive
[23]
  concentration at 7 h: 7400 nM
Endothelial lipase [24]
  IC50: 120 nM
[25]
  concentration at 7 h: 1700 nM
[26]
  AUC at 24 h: 111 µM·h
[27]
  concentration at 102 h: 6500 nM
[28]
  Ratio: 23
[29]
  concentration at 8 h: 5200 nM
Homo sapiens
  Ratio IC50: 84
Endothelial lipase [30]
  IC50: 4.6 nM
[31]
  half-life: 2.2 h
[32]
  IC50: 230 nM
Endothelial lipase [33]
  IC50: 83 nM
[34]
  half-life: 2.3 h
Mus musculus [35]
  Activity: inactive

## CS(=O)(=O)C(C(=O)NCCS(N)(=O)=O)c1nc2ccc(-c3ccc(F)nc3)cc2s1 (stereo not given)
[36]
  Papp: 7.8 ×10⁻⁶ cm/s
[10]
  Papp: 1.7 ×10⁻⁶ cm/s
[14]
  Cmax: 30 nM
[16]
  remaining at 10 min, 0.5 µM: 96%
Endothelial lipase [24]
  IC50: 200 nM
[25]
  concentration at 7 h: 1 nM
[26]
  AUC at 24 h: 0.05 µM·h
Endothelial lipase [30]
  IC50: 5 nM
[32]
  IC50: 4400 nM

## O=C(CNC(=O)C(c1nc2ccc(-c3ccc(F)nc3)cc2s1)S(=O)(=O)Cc1ccccc1)NC1CC1 (stereo not given)
Endothelial lipase [24]
  IC50: 94 nM
Homo sapiens
  Ratio IC50: 0.3
Endothelial lipase [30]
  IC50: 25 nM
[32]
  IC50: 7 nM
Endothelial lipase [33]
  IC50: 65 nM
